Only some compounds are listed: those with a hit (about 2.6% of all), similar ones and a draw of the others.
MC4R barr agon = human MC4R agonism via beta-arrestin. P32245. U2OS MC4R beta-arrestin complementation, luminescence; percent of melanotan II response, DMSO zero. activation, % at 8.9 µM. 360,000 tested, 0.98% active;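 active = activation above a per-plate cutoff, the mean activation of sample wells on that plate plus 3 SD, cut at about 8% in these data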
Target sequence (P32245 whole entry, looked up): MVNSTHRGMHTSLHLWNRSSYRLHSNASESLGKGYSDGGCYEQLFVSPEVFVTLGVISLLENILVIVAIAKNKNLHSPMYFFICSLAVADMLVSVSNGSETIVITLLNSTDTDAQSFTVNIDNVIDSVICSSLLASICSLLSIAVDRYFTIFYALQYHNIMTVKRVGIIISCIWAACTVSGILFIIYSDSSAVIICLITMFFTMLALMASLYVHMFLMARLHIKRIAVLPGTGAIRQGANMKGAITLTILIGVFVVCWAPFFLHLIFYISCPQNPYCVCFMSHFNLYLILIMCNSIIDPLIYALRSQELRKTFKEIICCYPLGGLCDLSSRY
PGE2 EP2 inh = inhibitors of human EP2 prostaglandin E2 receptor. P43116. 260,000 tested, 0.52% active. inhibition, % at 25 µM. C6 glioma cells expressing human EP2, cAMP TR-FRET; cells stimulated with saturating PGE2. AID 1422;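 active = percent inhibition above 40 after rounding to a whole number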;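 also: rat C6 glioma host cells with rolipram phosphodiesterase inhibitor present; the protocol text gives 20 µM as final concentration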
Target sequence (P43116 whole entry, looked up): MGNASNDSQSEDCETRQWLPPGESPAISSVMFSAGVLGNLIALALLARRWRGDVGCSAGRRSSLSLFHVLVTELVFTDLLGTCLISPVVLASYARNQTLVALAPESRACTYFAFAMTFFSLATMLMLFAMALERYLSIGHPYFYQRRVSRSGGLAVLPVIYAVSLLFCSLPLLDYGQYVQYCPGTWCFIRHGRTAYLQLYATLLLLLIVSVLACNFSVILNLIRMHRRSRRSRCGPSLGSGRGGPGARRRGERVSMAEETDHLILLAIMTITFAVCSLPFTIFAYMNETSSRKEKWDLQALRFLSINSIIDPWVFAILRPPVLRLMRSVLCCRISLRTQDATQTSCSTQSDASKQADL
MC4R antag cAMP = human MC4R antagonism in cAMP assay; MC4R-expressing cells, MTII-stimulated cAMP, LANCE TR-FRET; 360,000 tested, 0.48% active; P32245; inhibition, % at 6.5 µM;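 active = inhibition above its plate's cutoff, the mean of tested wells on that plate plus 3 SD, cut at about 29% in these data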
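Material: U2OS-MC4R stable cell line | Reagent: Melanotan II challenge after compound preincubation | Doses: One concentration, 6.5 µM nominal | Incubation: 30-min compound preincubation, 1-h Melanotan II challenge, 1-h detection, room temperature | Signal: TR-FRET cAMP assay | Replicates: One well per compound, no replicates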
Granule exo inh = lytic granule exocytosis inhibition; TALL-104 LAMP-1 surface exposure, flow cytometry; cells stimulated with thapsigargin and PMA; inhibition, % at 10 µM; 360,000 tested, 0.66% active; AID 651702;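 active = inhibition above about 55%, limit read from the data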
EP2 modulator = EP2 receptor (human) modulation; P43116; EP2-expressing cells, cAMP HTRF FRET, PGE2 co-stimulation; induction, % at 25 µM; 260,000 tested, 0.83% active;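 active = compounds whose cAMP rise, as percent of the full-agonist control response, exceeds 60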;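 also: rat C6 glioma line stably carrying human EP2 under a CMV promoter; the protocol text gives 20 µM as final concentration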
T cell modulator = modulates CD8 T cell binding to vesicles | 2C CD8+ T cell-vesicle binding, flow cytometry; active compounds read low | response (vesicle binding), % at 7 µM | AID 2052 | 330,000 tested, 0.068% active;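 active = response, share of CD8 T cells binding vesicles, and their 90th percentile fluorescence all below set limits, cut at about 80% in these data, passing the limit was not always enough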;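 also: values below 100% mean blocked vesicle binding to the CD8+ T cells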
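Assay system: 2C TCR transgenic mouse naive CD8+ T cells, MACS-purified | Read-out: CD8+ gate FL2 mean fluorescence as % of same-row positive control | Signal: High-throughput flow cytometry with anti-B7-1 and anti-CD8 staining | Timing: Binding step 1.5 h, 37 °C, antibody labelling 20 min, ice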
Large screens that a line does not name were inactive; ! = not confirmed by another sample.

CCCCOP(=O)(OCCCC)C1(NS(=O)(=O)c2ccccc2)C=CC(=O)c2ccccc21 (configuration not stated)	Granule exo inh 99
C/C(=N\[N-]C(=[SH+])SCc1ccccc1)c1ccccn1.[Cl][Cu]	PGE2 EP2 inh 87.7 (no result: MC4R barr agon, MC4R antag cAMP, Granule exo inh, T cell modulator)
CCSc1nc2sc3c(c2c2nnc(SCC(=O)NCc4ccco4)n12)CCCC3	PGE2 EP2 inh 49.4 (no result: MC4R barr agon, MC4R antag cAMP, Granule exo inh, EP2 modulator)
Cc1ccc(NC(=O)Nc2ccc3c(c2)N(C)C(=O)CS3)nc1	MC4R barr agon 9.4
O=c1sc(N2CCN(c3ccccc3F)CC2)nc2ccsc12	none
CCC1CCc2c(sc3nc(SCC(=O)NCc4ccco4)n(-c4ccccc4)c(=O)c23)C1 (configuration not stated)	MC4R barr agon 8.7
C[C@@]12CC[C@@H]3[C@H](CC=C4C[C@@H](O)CC[C@@]43C)[C@H]1CC[C@H]2N(CCO)CCO	PGE2 EP2 inh 49 (no result: MC4R barr agon, MC4R antag cAMP, Granule exo inh, T cell modulator)
CC1=CC(C)(C)N(C(=O)CSc2nnc(N)s2)c2cc(C)c(C)cc21	EP2 modulator 62
NC(=O)c1ccc(Sc2nnc(-c3cccs3)n2CC2CCCO2)c([N+](=O)[O-])c1 (configuration not stated)	none
Cc1ccnc(NC(=O)Nc2ccc3c(c2)N(C)C(=O)CS3)c1	MC4R barr agon 9.1
Cc1cc(Br)cn2c(Cc3ccccc3)c(-c3ccc(C#N)cc3)nc12	none (no result: MC4R barr agon, PGE2 EP2 inh, MC4R antag cAMP, EP2 modulator, T cell modulator)
COCCn1c(SCC(=O)N2CCCCC2)nc2c(c1=O)SCC2	none (no result: PGE2 EP2 inh, EP2 modulator)
Cn1cnc([N+](=O)[O-])c1Sc1nc(N)nc2c1ncn2Cc1ccccc1	PGE2 EP2 inh 53.2 (no result: T cell modulator)
COC(=O)/C(C)=C/CC12OC(C)(C)C3CC(C=C4C(=O)c5cc6c(c(CCC(C)(C)Cl)c5OC431)OC1(C)CCC(=C(C)C)C6C1)C2=O (configuration not stated)	none (no result: MC4R barr agon, MC4R antag cAMP, Granule exo inh, T cell modulator)
CN(C)Cc1cc(C(F)(F)F)ccc1C(O)(c1ccccc1)c1ccccc1	PGE2 EP2 inh 46 (no result: T cell modulator)
Clc1ccc(OCCn2ccnc2)cc1Cl	none (no result: PGE2 EP2 inh, EP2 modulator)
Cc1cc(C)c(C(=O)/C=C/c2ccc(C(C)C)cc2)c(=O)[nH]1	PGE2 EP2 inh 83
Cc1c(C(=O)NNC(=O)c2cccnc2)cccc1[N+](=O)[O-]	T cell modulator 0.0 (no result: PGE2 EP2 inh, EP2 modulator)
COc1ccc(CN(C)C(=O)c2ccc(OCC(=O)Nc3cccc(C(F)(F)F)c3)c(OC)c2)cc1	none (no result: PGE2 EP2 inh, EP2 modulator, T cell modulator)
Cc1ccc(N(C(=O)Cc2cccs2)C(C(=O)NC2CCCC2)c2cccs2)cc1 (configuration not stated)	EP2 modulator 80.4 (no result: MC4R barr agon, MC4R antag cAMP, Granule exo inh, T cell modulator)
CCN(CC)C(=O)c1cc2sc3ccccc3c2s1	none
COc1cc2cc(C(c3nnnn3C(C)(C)C)N3CCc4ccccc43)c(=O)[nH]c2cc1OC (configuration not stated)	PGE2 EP2 inh 149.6
COc1ccccc1N1CCN(Cc2ccc(C(=O)O)cc2)CC1	none (no result: PGE2 EP2 inh, EP2 modulator)
COC(=O)C[C@@H]1C=C[C@@H](NC(=O)c2ccccc2F)[C@@H](CO)O1	none (no result: MC4R barr agon, PGE2 EP2 inh, MC4R antag cAMP, EP2 modulator, T cell modulator)
O=C(CSc1nc2[nH]ncc2c(=O)n1-c1ccccc1)NCc1cccs1	none
CC(C)Sc1nc2c(c(=O)[nH]c(=O)n2C)n1CCCc1ccccc1	EP2 modulator 71 (no result: MC4R barr agon, MC4R antag cAMP, Granule exo inh, T cell modulator)
Cc1ccc(C)n1Cc1ccccc1Cl	EP2 modulator 65
O=C(O)CSc1cnc2ccccc2n1	none
COc1cccc(-c2nnc3sc(-c4ccccc4)nn23)c1	none
COc1ccc(CCNC(=S)NCCc2ccc(OC)c(OC)c2)cc1OC	T cell modulator 66.0
O=C(NS(=O)(=O)Oc1ccc(F)cc1F)OC[C@@H]1CCCN2CCCCC12 (some centres not stated)	none (no result: PGE2 EP2 inh, EP2 modulator)
O=C(COc1ccccc1)Nc1ccccc1N1CCCCC1	EP2 modulator 63.8!
COc1ccc2sc(N(CCCN(C)C)C(=O)c3ccc(S(=O)(=O)N4CCCc5ccccc54)cc3)nc2c1	none (no result: PGE2 EP2 inh, EP2 modulator)
CCCCCn1c(Sc2nc3ccccc3s2)nc2c1c(=O)[nH]c(=O)n2C	EP2 modulator 63
COc1ccc(N(C(=O)c2ccco2)C(C(=O)NC2CCCCC2)c2ccccc2)cc1 (configuration not stated)	EP2 modulator 61.5!
O=C(Nc1ccc(F)cc1F)c1c(C(F)(F)F)ccnc1Oc1ccc(Cl)cc1	none
COc1ccc(NC(C)=O)cc1NS(=O)(=O)c1cn(C)c(=O)n(C)c1=O	none (no result: PGE2 EP2 inh, EP2 modulator)
CN(C)c1ccc(CNCCC(Cc2ccccc2)c2ccco2)cc1 (configuration not stated)	none
COc1ccc(C)cc1N(C(=O)Cc1cccs1)C(C(=O)NC1CCCC1)c1ccc(C)o1 (configuration not stated)	EP2 modulator 75.2 (no result: MC4R barr agon, MC4R antag cAMP, Granule exo inh, T cell modulator)
Cc1ccc(C(=O)COC(=O)CCC(=O)Nc2ccccc2Cl)cc1[N+](=O)[O-]	none
COC(=O)c1sccc1NC(=S)N1CCC(C)CC1	none
CCCCN1C(=O)NC(c2cccc([N+](=O)[O-])c2)C(C(=O)OCC)=C1C (configuration not stated)	none (no result: EP2 modulator)
O=c1c2ccccc2sn1-c1cccc(Cl)c1	none (no result: PGE2 EP2 inh, EP2 modulator, T cell modulator)
CCN(CCCNC(=O)Cn1ncc2c(=O)oc3ccccc3c21)c1cccc(C)c1	MC4R barr agon 9.4 (no result: PGE2 EP2 inh)
Cc1nc(SCc2c(F)cccc2Cl)c2c(=O)n(C)c(=O)n(C)c2n1	EP2 modulator 62.2
Cc1ccccc1CNC(=O)CN(c1cccc([N+](=O)[O-])c1)S(C)(=O)=O	MC4R antag cAMP 30.3
CCOC(=O)Cn1c(-c2ccccc2)cc(SC)c(C#N)c1=O	Granule exo inh 61.3 (no result: PGE2 EP2 inh, EP2 modulator)
Brc1ccc(/C=N/Nc2ccc3ccccc3n2)cc1	MC4R barr agon 11.3
CCOc1ccc(-c2cn(-c3ccc(OC)cc3)c(SC)n2)cc1	none
COC(=O)c1c(NC(=O)CCC(=O)O)sc2c1CCC2	none (no result: MC4R barr agon, MC4R antag cAMP, Granule exo inh, T cell modulator)
CCOC(=O)c1c(NC(=O)Cc2cccs2)sc(C(=O)NC2CCCC2)c1C	none
COC(=O)CSc1nc2cc(OC)ccc2cc1C#N	none
O=C(Nc1nnc(-c2cccs2)s1)c1ccco1	PGE2 EP2 inh 44.3 (no result: MC4R barr agon, MC4R antag cAMP, Granule exo inh, T cell modulator)
O=C(Nc1ccc(-c2nc3ccccc3o2)cc1)c1cccnc1	PGE2 EP2 inh 57.7!
CN1CCC[C@H]1c1cccnc1.O=C(O)c1ccccc1O.O=C([OH2+])c1ccccc1O.O=C([OH2+])c1ccccc1O.[Mn+2]	PGE2 EP2 inh 40 (no result: MC4R barr agon, MC4R antag cAMP, Granule exo inh, T cell modulator)
NS(=O)(=O)c1cccc(NC(=O)CCS(=O)(=O)c2ccc(Cl)cc2)c1	none
COCCN1C(=O)N[C@@H](c2ccco2)C(C(C)=O)=C1C	none
CCCCCCc1c(C)nc(-n2[nH]c(C)c(CCO)c2=O)[nH]c1=O	none

Bioassay records: PubChem, several laboratories
